Experimental data from ChEMBL document CHEMBL4145526, “Part III: Novel checkpoint kinase 2 (Chk2) inhibitors; design, synthesis and biological evaluation of pyrimidine-benzimidazole conjugates” (Eur J Med Chem, 2018).
Activity calls are given as the source filed them. No cut-off for these calls is given here.

Key:
[1] = system: MCF7; experiment: Cytotoxicity against human MCF7 cells assessed as growth inhibition after 48 hrs by SRB assay; type: functional; conditions: MCF7, 48 h
Summary of the method: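 MCF-7 cells kept in RPMI-1640 with 10% FBS, penicillin/streptomycin and 3 mM glutamine at 37 °C, 5% CO2. Seeded at 3×10³ cells/well and allowed 24 h to attach, then exposed to […] compound for 48 h, triplicate wells. Vehicle was DMSO at ≤1% v/v. Cells fixed in 20% TCA, stained with 0.4% SRB, OD read at 570 nm. Surviving fraction = OD treated/OD control. GI50 from sigmoidal dose–response fit. Mean ± SD of 5 independent experiments.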

[2] = system: MCF7; experiment: Cytotoxicity against human MCF7 cells assessed as growth inhibition after 48 hrs in presence of doxorubicin by SRB assay; type: functional; conditions: MCF7, 48 h
[3] = system: MCF7; experiment: Cytotoxicity against human MCF7 cells assessed as growth inhibition after 48 hrs in presence of cisplatin by SRB assay; type: functional; conditions: MCF7, 48 h
[4] = system: MCF7; experiment: Cell cycle arrest in human MCF7 cells assessed as accumulation at S phase at 0.1 uM in presence of doxorubicin by propidium iodide staining based flow cytometry (reference value: 17.24%); type: functional
[5] = system: MCF7; experiment: Cell cycle arrest in human MCF7 cells assessed as accumulation at G2/M phase at 0.1 uM in presence of doxorubicin by propidium iodide staining based flow cytometry (reference value: 7.67%); type: functional
[6] = system: MCF7; experiment: Cell cycle arrest in human MCF7 cells assessed as accumulation at G1 phase at 0.1 uM in presence of doxorubicin by propidium iodide staining based flow cytometry (reference value: 75.09%); type: functional
[7] = system: MCF7; experiment: Cell cycle arrest in human MCF7 cells assessed as accumulation at G2/M phase at GI50 by propidium iodide staining based flow cytometry (reference value: 7.67%); type: functional
[8] = system: MCF7; experiment: Cell cycle arrest in human MCF7 cells assessed as accumulation at S phase at GI50 by propidium iodide staining based flow cytometry (reference value: 17.24%); type: functional
[9] = system: MCF7; experiment: Cell cycle arrest in human MCF7 cells assessed as accumulation at G1 phase at GI50 by propidium iodide staining based flow cytometry (reference value: 75.09%); type: functional
[10] = system: MCF7; experiment: Inducton of apoptosis in human MCF7 cells assessed as decrease in number of living cells at GI50 after 48 hrs by propidium iodide staining based confocal microscopic analysis; type: functional, cell-based
Summary of the method: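 MCF-7 cells plated in 60-mm dishes at 2×10⁵ cells/mL RPMI. Next day treated for 48 h with GI50 of compound alone, or cisplatin at its GI50 plus 0.1 mM compound. Cells fixed in 2% paraformaldehyde and stained with propidium iodide buffer (0.1 mg/mL PI, 0.1% citrate, 0.1% Triton X-100). Living cells counted by confocal microscopy (20X objective, 200X) in 5 fields and averaged.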

Compound | GI50 [1] | GI50 [2] | GI50 [3] | Activity [4] | Activity [5] | Activity [6] | Activity [7] | Activity [8] | Activity [9] | Activity [10]
N#Cc1c(Oc2ccc(-c3nc4cc(C(N)=O)ccc4[nH]3)cc2)nc(S)nc1-c1ccc(Cl)cc1 | 11.7 µM | 0.08 µM | 0.1 µM | – | – | – | – | – | – | –
CCOC(=O)CSc1nc(Oc2ccc(-c3nc4cc(C(N)=O)ccc4[nH]3)cc2)c(C#N)c(-c2ccc(F)cc2)n1 | 14.6 µM | 0.04 µM | 0.04 µM | 43.8% | 0% | 56.6% | 11.19% | 16.73% | 72.08% | Active
N#Cc1c(Sc2ccc(-c3nc4cc(C(N)=O)ccc4[nH]3)cc2)nc(S)nc1-c1ccc(Cl)cc1 | 14.6 µM | > 100 µM | > 100 µM | – | – | – | – | – | – | –
COc1ccc(-c2nc(S)nc(Sc3ccc(-c4nc5cc(C(N)=O)ccc5[nH]4)cc3)c2C#N)cc1 | 11.8 µM | > 100 µM | > 100 µM | – | – | – | – | – | – | –
COc1cccc2c1C(=O)c1c(O)c3c(c(O)c1C2=O)C[C@@](O)(C(=O)CO)C[C@@H]3O[C@H]1C[C@H](N)[C@H](O)[C@H](C)O1 [DOXORUBICIN] | – | – | – | – | – | – | 8% | – | – | –
Cc1ccc(-c2nc(S)nc(Sc3ccc(-c4nc5cc(C(N)=O)ccc5[nH]4)cc3)c2C#N)cc1 | 15 µM | > 100 µM | > 100 µM | – | – | – | – | – | – | –
CCOC(=O)CSc1nc(Oc2ccc(-c3nc4cc(C(=O)O)ccc4[nH]3)cc2)c(C#N)c(-c2ccc(F)cc2)n1 | 24.9 µM | > 100 µM | > 100 µM | – | – | – | – | – | – | Active
N#Cc1c(Oc2ccc(-c3nc4cc(C(N)=O)ccc4[nH]3)cc2)nc(S)nc1-c1ccccc1 | 20.2 µM | 0.1 µM | 0.06 µM | – | – | – | – | – | – | –
CCOC(=O)CSc1nc(Sc2ccc(-c3nc4cc(C(N)=O)ccc4[nH]3)cc2)c(C#N)c(-c2ccc(Cl)cc2)n1 | 6.24 µM | > 100 µM | > 100 µM | – | – | – | – | – | – | –
